Screening data from PubChem BioAssay.
UHRF1 MBD2 ctr – UHRF1 methylated DNA binding inhibitors, primary screen, counter-screen for MBD2 inhibitor project, biochemical, TR-FRET, human UHRF1, single concentration | E3 ubiquitin-protein ligase UHRF1 (Homo sapiens), Q96T88 | UHRF1 binding to methylated oligo | inhibition, % at 4.4 µM | 0.75% of 370,000 active;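 note: UHRF1 SRA domain binding a hemimethylated CpG hairpin DNA probe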
ARFGAP1 inh – inhibitors of rat ARFGAP1 GAP activity, primary screen, biochemical, fluorescence polarization, GDP tracer. inhibition, % at 16.5 µM. Arfgap1-stimulated ARF1 GTP hydrolysis, GDP FP detection. 0.26% of 360,000 active. ADP-ribosylation factor GTPase-activating protein 1 (Rattus norvegicus), Q62848;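 active = inhibition above a per-plate limit, mean inhibition of low control wells plus 3 SD, cut at about 25% in these data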
Target sequence (Q62848 1-136 limits assumed): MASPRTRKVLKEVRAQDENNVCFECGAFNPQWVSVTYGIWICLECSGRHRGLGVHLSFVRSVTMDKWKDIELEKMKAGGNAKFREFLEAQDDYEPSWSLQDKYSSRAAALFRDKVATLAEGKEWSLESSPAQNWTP
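Material: truncated rat Arfgap1 GAP domain; Incubation: compound-enzyme preincubation 20 min, reaction 120 min, detection 60 min, 25 °C; Read-out: percent inhibition of Arfgap1-stimulated GTP hydrolysis; Technique: FP, GDP Alexa 633 tracer displaced from anti-GDP antibody, 620/688 nm; Controls: No-Arfgap1 wells (100%) versus DMSO full-reaction wells (0%); Replication: single well per compound.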
LEDGF integ inh – blockers of LEDGF/p75-dependent integrase strand transfer – biochemical, TR-FRET, high throughput, primary screen | HIV-1 integrase (with human LEDGF/p75) | TR-FRET IN-LEDGF/p75 DNA integration, Eu/Cy5 | inhibition, % at 3.7 µM | 0.64% of 370,000 active | AID 743269, 2014;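 active = inhibition above the screen-wide mean plus 3 SD, cut at about 13% in these data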;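 note: signal is the Cy5 over europium emission ratio at 671 and 618 nm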
MBD2 inh – inhibitors of MBD2 binding to methylated DNA, primary screen, biochemical, TR-FRET, DNA-binding domain, human; MBD2 binding to methylated oligonucleotide; inhibition, % at 4.4 µM; 0.31% of 370,000 active; AID 686964, 2013; in the data active = inhibition above about 13%
TCR CD3 inh – inhibitors of human TCR-CD3 interaction, primary screen, biochemical, fluorescence, TAMRA-labeled TCR probe; 0.37% of 360,000 active; AID 651800, 2012; inhibition, % at 9.4 µM; T-cell receptor (TCR); in the data active = inhibition above about 19%;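 note: recombinant mutant TCR 2C K166C tagged with TAMRA read by polarization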
ASAP1 inh – inhibitors of human ASAP1 ArfGAP activity, primary screen, biochemical, fluorescence polarization | ASAP1-stimulated ARF1 GTP hydrolysis, GDP FP detection | 0.19% of 360,000 active | inhibition, % at 16.5 µM | Arf-GAP with SH3 domain, ANK repeat and PH domain-containing protein 1 (Homo sapiens), …; in the data active = inhibition above about 25%
UHRF1 ctr MBD2 – UHRF1 methylated DNA binding inhibitors, counter-screen for MBD2 inhibitor project, biochemical, TR-FRET, human UHRF1; shares compounds with MBD2 inh; AID 720530, 2013; UHRF1 binding to methylated oligonucleotide; inhibition, % at 4.4 µM; 25% of 1,000 active;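 note: UHRF1 SRA domain binding a labeled hemimethylated CpG hairpin DNA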
MBD2 DBD conf – inhibitors of MBD2 binding to methylated DNA, confirmation, biochemical, TR-FRET, DNA-binding domain, human; TR-FRET MBD2-DBD binding to methylated oligonucleotide; AID 720531, 2013; 26% of 1,000 active; shares compounds with MBD2 inh; inhibition, % at 4.4 µM; in the data active = inhibition above about 14%
Of the large screens only hits and unclear results are named; the others gave an inactive call (follow-up assays come after a bar, where shown); ! = not confirmed by another sample. Most compounds without a hit are left out; they make up all but 2% or so of the library. Cut-off read from the data, not from the text of the source, unless noted: active = inhibition above about 21%; inactive = the rest.

O=C(CCc1ccccc1)N[C@H]1[C@H](OCc2ccccc2)CCC[C@@]12C(=O)N(Cc1ccccc1)c1ccc(-c3ccsc3)cc12	MBD2 inh 15.3 (no result: ARFGAP1 inh, TCR CD3 inh, ASAP1 inh) | UHRF1 ctr MBD2 inactive | MBD2 DBD conf inactive
CCN(C[C@H]1N[C@@](C)(C(=O)OC)[C@H]2C(=O)N(C)C(=O)[C@@H]12)C(=O)Nc1ccc(F)cc1	none
CN1C(=O)c2cc(NC(=O)C3CC3)ccc2OC[C@H]2O[C@@H](CC(=O)NC3CCC3)CC[C@@H]21	none (no result: ARFGAP1 inh, TCR CD3 inh, ASAP1 inh)
COc1cc(NC(=O)c2cccnc2)ccc1-c1cc2ccccc2oc1=O	none
CCN(C(=O)COC(=O)CCc1c[nH]c2ccccc12)c1c(N)n(Cc2ccccc2)c(=O)[nH]c1=O	none
COC(=O)c1cc(C(=O)OCC(=O)NC(=O)NCc2ccccc2)cc([N+](=O)[O-])c1	MBD2 inh 17.4 | UHRF1 ctr MBD2 inactive | MBD2 DBD conf inactive
CNS(=O)(=O)c1cccc(C(=O)OCC(=O)Nc2ccccc2F)c1	UHRF1 MBD2 ctr 25.7, MBD2 inh 16.7 | UHRF1 ctr MBD2 inactive | MBD2 DBD conf inactive
CCOC(=O)c1c[nH]c(=S)n(-c2ccccc2)c1=O	MBD2 inh 37.1 | UHRF1 ctr MBD2 inactive | MBD2 DBD conf inactive
O=C(CC1CCC1)NC(c1ccccc1)c1ccccc1	none
CC(=O)Nc1ccc(/C=N\NC(=O)c2cccc(S(=O)(=O)N(C)C)c2)cc1	none (no result: ARFGAP1 inh, TCR CD3 inh, ASAP1 inh)
Cc1ccc(SCCN2CCC(C(C)(C)C)CCC2=O)cc1 (stereo not given)	UHRF1 MBD2 ctr 29.8, MBD2 inh 13.6 | UHRF1 ctr MBD2 inactive | MBD2 DBD conf inactive
Cc1ccc(Nc2nc(CSc3nnnn3C)cs2)cc1	none
COc1ccc(OC)c(NC(=O)C2CC(=O)N(c3ccccc3)C2)c1 (stereo not given)	MBD2 inh 14.7 | UHRF1 ctr MBD2 inactive | MBD2 DBD conf inactive
CC(C)CC1Nc2ncnc(N3CCOCC3)c2N(Cc2ccc(Cl)cc2)C1=O (stereo not given)	UHRF1 MBD2 ctr 23.6!, MBD2 inh 20.6! | UHRF1 ctr MBD2 inactive | MBD2 DBD conf inactive
CC1(C(=O)Nc2c(F)c(F)c(F)c(F)c2F)CC1(Br)Br (stereo not given)	none
c1coc(-c2cnc3ccccc3n2)c1	none
Cc1ccc([C@@H]2C[C@H]3[C@@H](CN2S(=O)(=O)c2ccc(C)cc2)C(=O)C[C@@H](c2ccccc2F)N3S(=O)(=O)c2ccc(C)cc2)cc1	UHRF1 MBD2 ctr 27, MBD2 inh 15 | UHRF1 ctr MBD2 inactive | MBD2 DBD conf inactive
CCOC(=O)CN1C(=O)N(c2ccc(OC)cc2)[C@H]2CC3c4ccccc4C[C@]3(C)[C@@H](C(=O)N(C)C3CCCCC3)C[C@H]21 (stereo not given in full)	none
CC(=O)Nc1ccc(S(=O)(=O)NC(CC(=O)O)c2ccc(OC(C)C)cc2)cc1 (stereo not given)	UHRF1 MBD2 ctr 23.2, MBD2 inh 16.6 | UHRF1 ctr MBD2 inactive | MBD2 DBD conf inactive
Cc1ccc(NC(=O)CN(C)C(=O)CNC(=O)c2sc3ccccc3c2Cl)cc1	MBD2 inh 49.8 | UHRF1 ctr MBD2 inactive | MBD2 DBD conf inactive
Cc1ccc(C(=O)NNC(=O)CSc2nc(N)cc(N)n2)cc1	none
COc1cc(OC)cc(C2=Cc3ccccc3C(CC(C)=O)N2c2ccc(C#CC3(N)CCCCC3)cc2)c1 (stereo not given)	none
